Assay results taken from the EternaBench riboswitch data.

System: MS2 coat protein
Experiment: apparent Kd, MS2 coat protein; higher = weaker binding; RNA-MaP array; FMN 200 µM where present
Summary of the method: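 Apparent Kd: the median of filtered binding-curve fits from single clusters. Designs were transcribed on Illumina sequencing-chip clusters by stalled E. coli RNA polymerase and titrated with SNAP-549-labelled MS2 coat protein from 0.7 or 1.5 nM, doubling to 3 µM, in 100 mM Tris-HCl pH 7.5, 80 mM KCl, 4 mM MgCl2, BSA, DTT, yeast tRNA and Tween-20. Each series ran without and then with constant ligand, and green signal was normalised to red-channel RNA signal and control-cluster median Fmax.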

[1] = designed as: OFF switch for flavin mononucleotide, no ligand
[2] = ligand present: flavin mononucleotide, designed as: OFF switch for flavin mononucleotide
[3] = designed as: ON switch for flavin mononucleotide, no ligand
[4] = ligand present: flavin mononucleotide, designed as: ON switch for flavin mononucleotide

Row | Sequence | apparent Kd [1] [nM] | apparent Kd [2] [nM] | apparent Kd [3] [nM] | apparent Kd [4] [nM]
1 | CCCUCACCAGUCAGGAUAUCUUGUGCGAAAAUGCUAGAGAAGGGACAUGAGGAUCACCCAUGUGCCUGCAAGGA | 17.1 | 17.9 |  | 
2 | ACUAUACGAGGAUAUACUGACGGGCCUCAGGCAUACAUCAGACAUGAGGAUCACCCAUGUAGAAGGCGUAUACU | 104 | 40.6 |  | 
3 | GCAGCAAUUUAAAACAUGAGGAUCACCCAUGUCGAGAGAUAUGAGGAUAUGCAUCGGAUGAAGAUGCAGAAGGCAUUGUGCUGC |  |  | 24.8 | 7.68
4 | AUCAGCUCAUCAGGAUAUACGUCACUGCGUCAGCAGUGUGGUAAGAUCACAUGAGGAUCACCCAUGUAGAAGGGACGAGCUGAU | 13.7 | 243 |  | 
5 | AGUGUCGGCACAGGAUAUGAGAUGCCGGCAGACAUGAGGAUCACCCAUGUAAGCGACCCAGGCAGUCAGAAGGGUGAUCGACAA |  |  | 156 | 44.4
6 | GCCUCAGAAUUAAUUGUGAGAAGCAGAAGGCUAUAUCUUAUGUUAGACAUGAGGAUCACCCAUGUAGAGGAUAUGCUGUUACAG | 7.84 | 12 |  | 
7 | CCGAAACCUCAGAAGGACCACAUGAGGAUCACCCAUGUCAAGCAAAACGGUAGGAUAUGAGGGAAAUGUCGAUAUACCCGACAG |  |  | 7.9 | 4.72
8 | UACAGCGUAGAUAAUAAUGAAUACAUGAGGAUCACCCAUGUAUAGGAUAUGCAGUGGAAUACACUGCAGAAGGAUACAUCGCUG | 16.4 | 23 |  | 
9 | GUUAUAGGAGGAUAUACAUGAGGAUCACCCAUGUCUCACCCAUGGCAACGAACCUAUUGUAGAAGGCUUGAAGA | 74.5 | 182 |  | 
10 | ACUGGUCGAGGAUAUGCAAUCGUGCUUCGGCACGUAAGGUCACAUGAGGAUCACCCAUGUAGAAGGCGACCAGU | 17.2 | 36.4 |  | 
11 | UUUAAACAGUCAGGAUAUGUAACGCACAACGGCGCAGAAGGGACAUGAGGAUCACCCAUGUUAUGGUUCUGGUACUAUGACGUU | 18.4 | 22.9 |  | 
12 | UUUAUUAACAAGAAGGCAUACAUGAGGAUCACCCAUGUUCUACAUGGAUAAUGAGGAUAUUGCUAAUACAUGAGGAUCACCCAU | 50.6 | 53 |  | 
13 | UGGUACUAGGGAGGAUAUGGGAAGAUACAUGAGGAUCACCCAUGUUUAUGAAUGCCGAGAGGCAACUAGAAGGCCCUAGUACCU |  |  | 292 | 13
14 | GCGAUUGCGUAGAAGGUACAAUUUAAUACAUUGUAAGGAUAUACUUACAUGAGGAUCACCCAUGUUAAUGGAAUUUGCAAUCGC |  |  | 16.7 | 10.8
15 | UGGUACUAGGGAGGAUAUGGGAAGAUACAUGAGGAUCACCCAUGUUUAAGAAUGCCGAGAGGCAACAAGAAGGCCCUAGUACCU |  |  | 532 | 98.9
16 | CGCAGUACUUAGGUACUACACAUGAGGAUCACCCAUGUAUCACAGGAUAUGCAUGAUAUAUUCAGGCAGAAGGGUGAUCUUACC |  |  | 54.5 | 130
17 | GCGAAGAACGAGAAGGCCACUACAUGAGGAUCACCCAUGUCGUGGAGUAUUGGAGGAUAUCGUUCGGCGUCUCAUGAGGACAUA | 4.95 | 5.22 |  | 
18 | GCGCACUAAGUGAGGAUAUCGAUUUCUUUAAGGAUCGAGAAGGCACAUGAGGAUCACCCAUGUUUGACGUGCGC | 16.9 | 14.5 |  | 
19 | AUAUCUUUAUCAGGAUAUGGACAGGCCUGUCCGUAUUGAGACAGUAACAUGAGGAUCACCCAUGUCCAGAAGGGAUCGAUGUAU | 56.5 | 45.8 |  | 
20 | GGCGGCGCGGGCCACCGCAAAACCAGAAGGACAUGAGGAUCACCCAUGUAACAAAACAGGGCGGUGUAGGAUAUGGCAGACCCG | 14.2 | 25 |  | 
21 | CUUUUAUAAUAGAAGGUUGACUUUAAGUGGAUCACCCAUGUGUAGGUACAAAGGAUAUGUAGUUACAUGAGGAUCACCCAUGUU |  |  | 306 | 201
22 | AGUCGGAGCAGAGGAUAUAUACAUGAGGAUCACCCAUGUGACUGACUACGCUGGAAACAGCAUGUAUAGAAGGCUGCUCCGACA | 448 | 882 |  | 
23 | UUAUUUAGGUAGGAUAUCGAUAUUAAUCCCUAUCGAGAAGGGUCUACAUGAGGAUCACCCAUGUUAGCAUGUUU | 21.5 | 21.3 |  | 
24 | UGGUACAUCGGAGGAUAUCAUGUGAAAACAUGAGGAUCACCCAUGUCGAUGGAGACAUCGGAGAUUGAGAAGGCCGAUGUACCU |  |  | 1470 | 49.9

Row | Sequence | apparent Kd [1] [nM] | apparent Kd [2] [nM] | apparent Kd [3] [nM] | apparent Kd [4] [nM]
25 | UUUAUAUAGUAAGGAUAUGUAUUAUUUUUGUCAACAGAAGGUACUGACAUGAGGAUCACCCAUGUUUUAGUGUGGGCAUGUAGU | 219 | 283 |  | 
26 | CCUAAGGAGACAGGAUAUAGCGUGGUGGCCGGGCUCCCACGGCGAGCGGCGCUAGAAGGGUCACUACAUGAGGAUCACCCAUGU |  |  | 11.2 | 11.6
27 | GGGCAAAAGUAGAAGGGAUAUACGAAAAGUAUAUCAGGAUAUACAUGAGGAUCACCCAUGUUCUAAAAGUGAUAAUCCUCCCUA | 70 | 346 |  | 
28 | CGCGCGGUGUAGAAGGGUGACAUGAGGAUCACCCAUGUGCGGAGGCGCCCAUUGACGCCUCCGCCACAGGAUAUACACCACGCC |  |  | 46.8 | 66.9
29 | ACUAGGCGAGGAUAUACAUGCUUAACACAGCGAAAGCUGUGACAUGAGGAUCACCCAUGUAGAAGGCGCAAAUA | 54.1 | 365 |  | 
30 | GAUUUACAUGAGGAUCACCCAUGUGAGGAUAUUGGGCUAGCAGAGUGAAUUCGCUGUCCAAGAAGGUACUGGAA | 32.6 | 32.5 |  | 
31 | GGACGUCAGAUUAACAUGAGGAUCACCCAUGUCUUUUGACAUGAGGAUAUGGAUCCUAAUUGGAUCCAGAAGGCAUGGACGUCC |  |  | 1120 | 94.9
32 | UGUCGGAGCAGAGGAUAUUACAUGAGGAUCACCCAUGUAUGAACCAAUAGCUGGAAACAGCAAUGUAAGAAGGCUGCGCCGACA | 12.5 | 153 |  | 
33 | AUUGUAGUUGUGAGGAUAUCGUUGAUUUUUUGAAACGAGAAGGCACAUGAGGAUCACCCAUGUAAGUUGUAGGU | 80.6 | 315 |  | 
34 | UUGGACGUCGUAGGAUAUGGAGGAUAUUCCUACAUGAGGAUCACCCAUGUUGACAUGGAAGAAGGACAGAAGGACGAUGUCCAU |  |  | 10.1 | 4.14
35 | CGCAAGUCAGGAUAUUCGACUGGUCCAUCUGUGGAUUUGUAGGAGAAGGGACAUGAGGAUCACCCAUGUUUGUU | 30.6 | 23.9 |  | 
36 | GUGUUACAUGAGGAUCACCCAUGUUGUUUUAGAUAAGGAUAUAUGGUAACGAGAGAAAUAAUAGAAGGUAUUAGGC |  |  | 33.4 | 23.1
37 | GGGUACAUCGGAGGAUAUCAUGUAAAUACAUGAGGAUCACCCAUGUCGAUGGAGACAUCGGAGAUUGAGAAGGCCGAUAUACCG |  |  | 139 | 9.34
38 | ACACAGGGAGGAUAUACAUGAGGAUCACCCAUGUAGAGUGGAUUGGGAUUGCUAUCAAGUAGAAGGCUUUAGUG | 56.1 | 122 |  | 
39 | UUGGACGUCGUAGGAUAUGUAGGAUAUUGCUACAUGAGGAUCACCCAUGUUGACAUGGAAGAAGGACAGAAGGACGAUGUCCAU |  |  | 43.8 | 5.59
40 | UUCUUGGCAGGAUAUGCUUUUUUAGACAUGAGGAUCACCCAUGUGAUUAUUUUUGGUUUUGCAGAAGGGCCUUAAU | 65.4 | 87.2 |  | 
41 | UUAAUGUGAGGAUAUCAGGUGUGCUAGCGUACUGGUACAUCUGAGAAGGCACAUGAGGAUCACCCAUGUUCUUC | 37 | 135 |  | 
42 | AGAGUGUGAGGAUAUAUGGUAAAAGUGAAGAGAGAGGAGGAGUAGAAGGUACAUGAGGAUCACCCAUGUUUGGA | 42.8 | 36.7 |  | 
43 | CGGCUCUCAGGAUAUACCUUGGGUGGCCAACUGUUUCGUUUACAUGAGGAUCACCCAUGUAGAAGGGAGGGCAA | 53.8 | 33 |  | 
44 | GUGCAACAUGAGGAUCACCCAUGUCAGGAUAUGCGAAUUUCAUCAAAAGAUGAAAUUUGCAGAAGGGACUGCAC | 19 | 22.8 |  | 
45 | UUAUACGUUGAGGAUAUGCGAUUUAGUAUAGUUGUAGAAGGCGAUACAUGAGGAUCACCCAUGUUUAUGGGCAU | 328 | 257 |  | 
46 | UGAUAGGACAGAGGAUAUACGUGCUAGAGAUACUAGCAAAGUAUCUUGACAUGAGGAUCACCCAUGUAGAAGGCUGUCCUAUCU | 5.99 | 14.3 |  | 
47 | GGUGCGUAUGUGAGGAUAUGCUGGUCCUUGGAUCAGCAGAAGGCACAUGAGGAUCACCCAUGUGGUGUCGUACC | 357 | 23.5 |  | 
48 | CCAUAAAAGAUCCAAAAUUACAACAUGAGGAUCACCCAUGUGCAGGAUAUCGUGCCAGUGAAGUACGAGAAGGGCAGACACUGC | 450 | 487 |  | 
